Experimental data as given in ChEMBL document CHEMBL1149888 (Bioorg Med Chem, 2008).

Key:
[1] = biological target: Butyrylcholinesterase (Equus caballus, UniProt Q9N1N9); assay: Inhibition of equine serum BuChE by Ellman's assay
Outline: (§1)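 Ellman photometric assay with electric eel AChE (type VI-S) or equine serum BChE (enzyme solution 2.5 U/mL) in phosphate buffer, pH 8.0. Enzyme and inhibitor stand together for 5 min, then DTNB is added. The reaction starts with acetylthiocholine (AChE) or butyrylthiocholine (BChE), and A412 is read 2.5 min later at 25 °C. At least five concentrations (highest 10^-4 M final) are run in triplicate. Percent activity versus the no-inhibitor reference is plotted against log concentration; each value is the mean of ≥3 independent runs.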

[2] = biological target: Acetylcholinesterase (Electrophorus electricus, UniProt O42275); assay: Inhibition of electric eel AChE type 6S by Ellman's assay
Chain of Acetylcholinesterase (O42275 whole entry): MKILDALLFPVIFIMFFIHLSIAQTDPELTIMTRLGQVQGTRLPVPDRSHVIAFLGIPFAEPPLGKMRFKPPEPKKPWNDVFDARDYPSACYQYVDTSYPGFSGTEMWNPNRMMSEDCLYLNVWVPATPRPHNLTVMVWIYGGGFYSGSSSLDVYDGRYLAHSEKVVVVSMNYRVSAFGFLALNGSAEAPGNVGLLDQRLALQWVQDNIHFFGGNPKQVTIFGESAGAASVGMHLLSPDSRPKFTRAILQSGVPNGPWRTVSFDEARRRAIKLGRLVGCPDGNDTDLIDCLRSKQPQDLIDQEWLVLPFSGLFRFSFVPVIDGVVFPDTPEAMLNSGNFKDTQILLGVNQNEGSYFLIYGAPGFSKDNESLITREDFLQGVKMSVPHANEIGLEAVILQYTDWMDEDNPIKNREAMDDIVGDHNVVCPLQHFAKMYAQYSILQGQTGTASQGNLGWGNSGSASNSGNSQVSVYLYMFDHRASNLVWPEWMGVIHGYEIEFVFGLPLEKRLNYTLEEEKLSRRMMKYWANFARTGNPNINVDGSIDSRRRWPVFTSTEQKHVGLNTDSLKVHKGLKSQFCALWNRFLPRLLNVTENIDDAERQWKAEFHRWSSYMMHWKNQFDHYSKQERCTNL

[3] = Selectivity ratio of IC50 for electric eel AChE to IC50 for equine serum BuChE
[4] = Antioxidant scavenging activity against AAPH-induced peroxyl radical assessed as trolox equivalent per uM of compound by ORAC-fluorescein assay; type: physicochemical
Outline: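 Peroxyl radicals generated by AAPH (12 mM final) at 37 °C in 75 mM phosphate buffer pH 7.4. Sample (0.5–10 µM) was preincubated 15 min with fluorescein (300 nM final), then AAPH added. Fluorescence (ex 485/em 535 nm) read every 60 s for 90 min. Net AUC vs blank was calibrated against Trolox (1–8 µM final). Each run fourfold, at least four independent runs.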

[5] = Cytotoxicity against mouse brain N11 cells from by MTT assay; type: cell-based
Outline: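 N11 microglia (embryonic mouse brain, retrovirus-immortalized) were kept in DMEM with 10% heat-inactivated FCS and 2 mM glutamine. Cells were seeded at 5×10³/well and grown 24 h, then exposed 24 h to compound or solvent in phenol-red-free medium with 1% FCS.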

[6] = biological target: Acetylcholinesterase (Electrophorus electricus) (UniProt O42275); assay: Inhibition of electric eel AChE at 10 uM by Ellman's assay; outline: as §1
Chain of Acetylcholinesterase (Electrophorus electricus) (O42275 24-633 limits assumed): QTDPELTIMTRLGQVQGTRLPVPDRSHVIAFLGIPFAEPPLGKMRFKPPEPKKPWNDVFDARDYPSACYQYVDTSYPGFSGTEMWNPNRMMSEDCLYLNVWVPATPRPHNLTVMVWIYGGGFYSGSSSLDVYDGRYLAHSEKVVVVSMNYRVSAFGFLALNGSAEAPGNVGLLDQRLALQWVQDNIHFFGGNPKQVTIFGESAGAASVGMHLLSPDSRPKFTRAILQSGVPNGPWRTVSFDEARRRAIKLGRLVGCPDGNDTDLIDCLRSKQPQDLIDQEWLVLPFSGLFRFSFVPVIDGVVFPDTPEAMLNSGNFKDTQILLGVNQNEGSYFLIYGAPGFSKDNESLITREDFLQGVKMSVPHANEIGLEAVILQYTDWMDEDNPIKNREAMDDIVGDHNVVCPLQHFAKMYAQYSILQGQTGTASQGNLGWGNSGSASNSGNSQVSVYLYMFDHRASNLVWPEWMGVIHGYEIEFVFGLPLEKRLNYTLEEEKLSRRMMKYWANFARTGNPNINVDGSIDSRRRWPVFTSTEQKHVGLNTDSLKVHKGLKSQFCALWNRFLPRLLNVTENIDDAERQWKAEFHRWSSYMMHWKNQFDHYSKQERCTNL

Chain of Butyrylcholinesterase (Q9N1N9 whole entry): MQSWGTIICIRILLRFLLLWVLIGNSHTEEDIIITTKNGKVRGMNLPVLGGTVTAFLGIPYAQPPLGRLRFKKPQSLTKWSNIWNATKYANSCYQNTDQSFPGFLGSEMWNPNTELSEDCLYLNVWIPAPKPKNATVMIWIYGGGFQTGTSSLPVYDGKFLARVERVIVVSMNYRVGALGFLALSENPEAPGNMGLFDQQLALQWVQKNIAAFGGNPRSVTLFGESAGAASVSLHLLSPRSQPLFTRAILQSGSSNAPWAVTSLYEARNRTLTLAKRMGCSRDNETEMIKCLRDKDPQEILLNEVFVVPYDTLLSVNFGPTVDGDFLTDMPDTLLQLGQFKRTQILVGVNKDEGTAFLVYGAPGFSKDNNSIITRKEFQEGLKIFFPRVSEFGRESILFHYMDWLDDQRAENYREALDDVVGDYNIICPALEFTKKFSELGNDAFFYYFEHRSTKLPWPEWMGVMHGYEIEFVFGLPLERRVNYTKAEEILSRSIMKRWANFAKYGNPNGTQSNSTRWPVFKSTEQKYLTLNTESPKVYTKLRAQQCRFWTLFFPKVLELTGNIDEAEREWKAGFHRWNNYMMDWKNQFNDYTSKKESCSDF

Row | SMILES | IC50 [1] [nM] | IC50 [2] [nM] | Ratio IC50 [3] | Activity [4] | IC50 [5] [nM] | inhibition [6] [%]
1 | O=C(CCCCC1CCSS1)NCCCCC/N=c1/c2ccc(Cl)cc2nc2n1CCC2 (stereo unspecified) | 53 | 4380 | 83 | – | – | –
2 | O=C(CCCCC1CCSS1)NCCCCCCCC/N=c1/c2ccc(Cl)cc2nc2n1CCC2 (stereo unspecified) | 5.7 | 468 | 82 | 0.5 | 10200 | –
3 | NCCCC/N=c1/c2ccc(Cl)cc2nc2n1CCC2 | 720 | 480 | 0.7 | – | – | –
4 | N=c1c2ccccc2nc2n1CCC2 | – | – | 1.8 | – | – | –
5 | NCCCCC/N=c1/c2ccc(Cl)cc2nc2n1CCC2 | 190 | 170 | 0.9 | – | – | –
6 | NCCCCCC/N=c1/c2ccc(Cl)cc2nc2n1CCC2 | 380 | 1490 | 3.9 | 0.2 | 6010 | –
7 | O=C(CCCCC1CCSS1)NCCCCCC/N=c1/c2ccc(Cl)cc2nc2n1CCC2 (stereo unspecified) | 26 | 740 | 28.8 | – | – | –
8 | NCCCCCCCC/N=c1/c2ccc(Cl)cc2nc2n1CCC2 | 12 | 130 | 10.7 | 0.1 | 6270 | –
9 | NCCC/N=c1/c2ccc(Cl)cc2nc2n1CCC2 | 10200 | 19000 | 1.9 | – | – | –
10 | NCCCCCCCC/N=c1/c2ccccc2nc2n1CCCCCC2 | 46 | 3400 | 73.9 | 0.1 | 3740 | –
11 | CCCC/N=c1/c2ccc(Cl)cc2nc2n1CCC2 | – | – | 1.7 | – | – | –
12 | NCCCCCCC/N=c1/c2ccc(Cl)cc2nc2n1CCC2 | 710 | 4060 | 5.7 | – | – | –
13 | c1ccc(C/N=c2/c3ccccc3nc3n2CCCCCCC3)cc1 | 1100 | > 500000 | – | – | – | –
14 | O=C(CCCCC1CCSS1)NCCCC/N=c1/c2ccc(Cl)cc2nc2n1CCC2 (stereo unspecified) | 170 | 4580 | 27.1 | – | – | –
15 | Clc1ccc2/c(=N/CCCCCCCC/N=c3/c4ccc(Cl)cc4nc4n3CCC4)n3c(nc2c1)CCC3 | 45 | 50 | – | – | – | –
16 | O=C(CCCCC1CCSS1)NCCCCCCCC/N=c1/c2ccccc2nc2n1CCCCCC2 (stereo unspecified) | 23 | – | > 5000 | 0.4 | 6540 | < 10
17 | O=C(O)CCCCC1CCSS1 (stereo not drawn) [LIPOIC ACID, ALPHA] | – | – | – | 0.6 | – | –
18 | O=C(CCCCC1CCSS1)NCCCCCCC/N=c1/c2ccc(Cl)cc2nc2n1CCC2 (stereo unspecified) | 14 | 1940 | 134 | – | – | –
19 | O=C(CCCCC1CCSS1)NCCC/N=c1/c2ccc(Cl)cc2nc2n1CCC2 (stereo unspecified) | 2580 | 2840 | 1.1 | 0.8 | 7510 | –
